10 compounds from ChEMBL document CHEMBL2146379, “Antimetastatic effect of sulfamate carbonic anhydrase IX inhibitors in breast carcinoma xenografts” (J Med Chem, 2012) can be followed below.

Activity calls are given as the source filed them. No cut-off for these calls is given here.

Series [1] has as its system MDA-MB-231. Nature of the series: Antimetastatic activity against EGFP tagged human MDA-MB-231 cells expressing CA9 assessed as inhibition of cell spreading under normoxic condition at 33 uM after 60 mins by phalloidin staining. It counts as functional, cell-based.
Series [2] deals with Mus musculus. Nature of the series: Toxicity in nu/nu CBA mouse xenografted with EGFP tagged human MDA-MB-231 cells expressing CA9 assessed as signs of intolerance at 10 mg/kg, ip administered 5 days on 2 days off. It is filed as organism-based. On the set-up: dose 10 mg/kg, route intraperitoneal. The conditions noted are these: in vivo. In a few lines: (§1)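 Female nu/nu CBA mice, 10−12 weeks old, 8 per group, injected orthotopically into the fourth inguinal nipple with eGFP-MDA-MB-231 cells (5 × 10⁷ cells/mL in 1:1 serum-free RPMI/Matrigel). From 150 mm³ tumors, dosed 10 mg/kg ip daily (saline, 4% DMSO), 5 days on/2 off. Callipers 3×/week; health checked daily; body weight tracked. Culled at 1000 mm³; lung metastasis by ex vivo clonogenic assay.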

Series [3] is described as follows: Antimetastatic activity against EGFP tagged human WRO cells expressing CA9 assessed as inhibition of cell migration under anoxic condition at 100 uM after 24 hrs by scratch-wound assay. It is filed as functional.
The subject of series [4] is MDA-MB-231. Description: Antimetastatic activity against EGFP tagged human MDA-MB-231 cells expressing CA9 assessed as inhibition of cell migration under anoxic condition at 33 uM after 24 hrs by scratch-wound assay. It counts as functional. The conditions noted are these: MDA-MB-231, 24 h. In outline: (§2)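 Scratch-wound migration in confluent monolayers of RPMI 1640/10% FCS/2 mM glutamine-grown cells (eGFP-tagged MDA-MB-231, WRO, FTC-133; untagged RT112, HCT116). Incubation 24 h in normoxia or anoxia with DMSO or inhibitor at increasing concentrations (3.3, 10, 33 μM tested). Wound closure imaged by fluorescence. n = 3 per concentration per cell line; mean ± SEM, Student's t test.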

For series [5], the system named is MDA-MB-231. Nature of the series: Antimetastatic activity against EGFP tagged human MDA-MB-231 cells expressing CA9 xenografted in nu/nu CBA mouse tumor assessed as reduction in metastasic burden in lungs at 10 mg/kg, ip, administered 5 days on 2 days off measured on day 10 by clonogenic assay. It counts as functional, organism-based. On the set-up: dose 10 mg/kg. In outline:
as §1

The subject of series [6] is HCT-116. Nature of the series: Antimetastatic activity against human HCT116 cells xenografted in mouse assessed as inhibition of lung metastasis. It counts as functional.
Series [7] has as its system Mus musculus. Description: Toxicity in nu/nu CBA mouse xenografted with EGFP tagged human MDA-MB-231 cells expressing CA9 assessed as change in body weight at 10 mg/kg, ip administered 5 days on 2 days off. It counts as organism-based. On the set-up: dose 10 mg/kg, route intraperitoneal. The conditions noted are these: in vivo. In outline: as §1
The test system of series [8] is MDA-MB-231. Description: Antimetastatic activity against EGFP tagged human MDA-MB-231 cells expressing CA9 assessed as inhibition of cell migration under anoxic condition at 10 uM after 24 hrs by scratch-wound assay. The conditions noted are these: MDA-MB-231, 24 h. It is filed as functional. In a few lines: as §2
For series [9], the system named is MDA-MB-231. Nature of the series: Antimetastatic activity against EGFP tagged human MDA-MB-231 cells expressing CA9 assessed as inhibition of cell spreading under anoxic condition at 33 uM after 60 mins by phalloidin staining. It counts as functional, cell-based.
In series [10] the test system is MDA-MB-231. Description: Antitumor activity against EGFP tagged human MDA-MB-231 cells expressing CA9 xenografted in nu/nu CBA mouse assessed as tumor growth inhibition at 10 mg/kg, ip administered 5 days on 2 days off. It counts as functional, organism-based. On the set-up: dose 10 mg/kg. In outline: as §1
The test system of series [11] is MDA-MB-231. Nature of the series: Antimetastatic activity against EGFP tagged human MDA-MB-231 cells expressing CA9 assessed as inhibition of cell migration under anoxic condition at 3.3 uM after 24 hrs by scratch-wound assay. It is filed as functional. The conditions noted are these: MDA-MB-231, 24 h. In a few lines:
as §2

Series [12] deals with MDA-MB-231. Description: Cytotoxicity against EGFP tagged human MDA-MB-231 cells expressing CA9 at 100 uM. It is filed as functional, cell-based.
Series [13] has as its system HCT-116. Nature of the series: Antimetastatic activity against human HCT116 cells assessed as stimulation of cell migration under anoxic condition at 33 uM after 24 hrs by scratch-wound assay. It counts as functional. In outline: as §2
The subject of the next series is FTC-133. Description: Antimetastatic activity against EGFP tagged human FTC-133 cells expressing CA9 assessed as inhibition of cell migration under anoxic condition at 33 uM after 24 hrs by scratch-wound assay. It is filed as functional, cell-based. In outline:
as §2

For the next series, the system named is RT-112. Description: Antimetastatic activity against CA9 deficient human RT112 cells assessed as inhibition of cell migration under anoxic condition at 33 uM after 24 hrs by scratch-wound assay. It counts as functional, cell-based. In outline:
as §2

Series [14] relates to MDA-MB-231. Nature of the series: Antimetastatic activity against EGFP tagged human MDA-MB-231 cells expressing CA9 assessed as inhibition of cell migration under anoxic condition after 24 hrs by scratch-wound assay. It is filed as functional, cell-based. In outline:
as §2

Series [15] relates to MDA-MB-231. Description: Antimetastatic activity against EGFP tagged human MDA-MB-231 cells expressing CA9 assessed as inhibition of cell migration under normoxic condition after 24 hrs by scratch-wound assay. It is filed as functional, cell-based. In outline: as §2
The next series deals with Carbonic anhydrase 9 (Homo sapiens, UniProt Q16790). Description: Inhibition of human recombinant transmembrane CA9 preincubated for 15 mins by stopped-flow CO2 hydration method. In outline:
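Stopped-flow CO₂ hydration with in-house recombinant human CA, CO₂ 1.7−17 mM. Inhibitor diluted in water from 0.1 mM stock down to 0.01 nM, preincubated with enzyme 15 min at room temperature. Initial velocity from ≥6 traces of the first 5−10% of reaction, uncatalyzed rate subtracted.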

With `Cc1cc(C)cc(NC(=O)Nc2ccc(OS(N)(=O)=O)cc2)c1`, the inhibition result with MDA-MB-231 [1], in the series on HCT-116 [6] and in the series on RT-112 was “inactive” throughout. Further, the Activity entry in the series with Mus musculus [2] is on record as “Non-toxic”; in the series on Mus musculus [7], “Non-toxic”; in the series with HCT-116 [13], 44%. Besides, in series [3], the inhibition at 100 µM was found to be 41%. In addition, in the series on MDA-MB-231 [4], the inhibition at 33 µM worked out at 50%. For the same compound, the result with MDA-MB-231 [5] and with MDA-MB-231 [12] was Active. In the series with MDA-MB-231 [8], the inhibition at 10 µM stood at 21%. The inhibition entry in the series with MDA-MB-231 [9] and in the series on FTC-133 was “Active” each time. Further, in the series with MDA-MB-231 [10], the “growth inhibition (GI)” value is “inactive”. Further, the inhibition at 3.3 µM in the series on MDA-MB-231 [11] came out at 5%.
In the case of `NS(=O)(=O)Oc1ccc(NC(=O)Nc2ccc(F)cc2)cc1`, the inhibition entry in the series on MDA-MB-231 [14] and with MDA-MB-231 [15] was “Active” each time.
`NS(=O)(=O)Oc1ccc(NC(=O)Nc2ccc(Cl)cc2)cc1`: the inhibition entry in the series on MDA-MB-231 [14] and in the series with MDA-MB-231 [15] was “Active” in each case.
Consider `NS(=O)(=O)Oc1ccc(NC(=O)Nc2ccc(Oc3ccccc3)cc2)cc1`, for which the inhibition at 33 µM with MDA-MB-231 [4] stood at 49%.
In the case of `NS(=O)(=O)Oc1ccc(NC(=O)Nc2ccc([N+](=O)[O-])cc2)cc1`, the inhibition entry with MDA-MB-231 [14] and with MDA-MB-231 [15] was “Active” each time.
`CN(C)c1ccc(NC(=O)Nc2ccc(OS(N)(=O)=O)cc2)cc1`: the inhibition entry in the series on MDA-MB-231 [14] was “inactive”. The Ki at Carbonic anhydrase 9 was 9 nM.
Turning to `COc1ccc(NC(=O)Nc2ccc(OS(N)(=O)=O)cc2)cc1`, the inhibition result with MDA-MB-231 [14] is “inactive”.
Turning to `NS(=O)(=O)Oc1ccc(NC(=O)Nc2c(F)c(F)c(F)c(F)c2F)cc1`, in the series with MDA-MB-231 [4], the inhibition at 33 µM stood at 32%.
Turning to `NS(=O)(=O)Oc1ccc(NC(=S)Nc2ccc(-c3c4ccc(=O)cc-4oc4cc(O)ccc34)c(C(=O)O)c2)cc1`, in the series with MDA-MB-231 [14], the inhibition result was “inactive”.
`NS(=O)(=O)Oc1ccc(-[n+]2c(-c3ccccc3)cc(-c3ccccc3)cc2-c2ccccc2)cc1`: the inhibition entry in the series on MDA-MB-231 [14] was “inactive”. Moreover, the Ki on Carbonic anhydrase 9 amounted to 14 nM.
